The target in data set [1] is T1, Multidrug export protein MepA (Staphylococcus aureus (strain NCTC 8325)) (UniProt Q2G140).
T1 sequence (whole entry): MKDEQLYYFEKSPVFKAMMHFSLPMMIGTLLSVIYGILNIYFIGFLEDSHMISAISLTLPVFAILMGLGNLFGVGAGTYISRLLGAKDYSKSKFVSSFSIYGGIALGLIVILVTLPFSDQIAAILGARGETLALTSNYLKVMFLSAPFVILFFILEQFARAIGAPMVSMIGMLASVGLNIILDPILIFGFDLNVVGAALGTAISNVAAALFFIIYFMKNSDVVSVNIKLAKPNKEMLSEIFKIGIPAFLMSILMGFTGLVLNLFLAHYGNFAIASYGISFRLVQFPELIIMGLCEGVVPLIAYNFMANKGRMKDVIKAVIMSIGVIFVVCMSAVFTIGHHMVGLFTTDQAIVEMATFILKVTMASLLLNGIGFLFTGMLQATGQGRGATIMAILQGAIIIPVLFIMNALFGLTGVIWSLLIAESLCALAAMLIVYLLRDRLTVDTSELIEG
The experiment in a line: Inhibition of MepA in Staphylococcus aureus SA-K2886 assessed as synergistic potentiation of EtBr-induced antimicrobial activity by measuring […] at 3.13 ug/ml by microdilution method based Checkerboard assay (reference value: 25 ug/ml). The procedure, abridged: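 Checkerboard combination of EtBr with compound, using broth microdilution MICs. SA-K2886 (norA-deleted, pALC2073-mepA) and SA-K2885 (norA-deleted, empty pALC2073) were run with 0.05 µg/mL tetracycline in all experiments to induce the xyl/tetO promoter.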
Background: Dilution methods test growth across graded concentrations, often in twofold steps.

Data set [2] is described as follows: Drug metabolism in mouse liver microsomes assessed as compound hydroxylation at 50 uM in presence of NADPH regenerating system incubated for 120 mins by UPLC/MS analysis. It is filed as ADME, microsome. Conditions: 2 h. The procedure, abridged:
(§1)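 1 mg/mL mouse liver microsomes in 0.1 M Tris-HCl pH 7.4 with test compound at 50 µM, DMSO up to ~3%. Preincubated 5 min at 37 °C, then started with NADPH regeneration system. Stopped at 120 min with cold methanol and centrifuged. Supernatant analysed by UPLC/MS (ESI, tandem quadrupole).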

The nature of data set [3]: Drug metabolism in mouse liver microsomes assessed as oxidation at open piperidine ring or at hydroxylate at 50 uM in presence of NADPH regenerating system incubated for 120 mins by UPLC/MS analysis. It counts as ADME, microsome. Conditions: 2 h. The method, boiled down: as §1
The target of data set [4] is T2, Quinolone resistance protein NorA (Staphylococcus aureus) (UniProt P0A0J7).
T2 sequence (whole entry): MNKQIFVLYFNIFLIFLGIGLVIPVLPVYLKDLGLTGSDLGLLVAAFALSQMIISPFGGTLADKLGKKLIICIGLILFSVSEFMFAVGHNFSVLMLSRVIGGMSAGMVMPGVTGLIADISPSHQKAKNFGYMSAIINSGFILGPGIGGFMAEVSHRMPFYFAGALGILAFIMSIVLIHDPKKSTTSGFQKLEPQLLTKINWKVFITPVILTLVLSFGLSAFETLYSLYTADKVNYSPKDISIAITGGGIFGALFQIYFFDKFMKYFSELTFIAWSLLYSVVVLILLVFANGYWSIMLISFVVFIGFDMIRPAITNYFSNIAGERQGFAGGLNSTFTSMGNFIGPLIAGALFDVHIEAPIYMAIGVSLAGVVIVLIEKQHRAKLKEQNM
The experiment in a line: Inhibition of NorA in Staphylococcus aureus SA-K2378 assessed as synergistic potentiation of ciprofloxacin-induced antimicrobial activity at 0.78 ug/ml by microdilution method based Checkerboard assay.

The structures appear in SMILES notation.

The text below walks through data of ChEMBL document CHEMBL4145675, “2-Phenylquinoline S. aureus NorA Efflux Pump Inhibitors: Evaluation of the Importance of Methoxy Group Introduction” (J Med Chem, 2018).

With `CCCOc1ccc(-c2cc(OCCN3CCc4cc(OC)c(OC)cc4C3)c3cc(OC)c(OC)cc3n2)cc1`, in data set [1], the MIC was less than 1.56 µg/mL. The Drug metabolism result in data set [2] is recorded as “Metabolite_Detected”.

For the compound `CCCOc1ccc(-c2cc(OCCN3CCCCC3)c3cc(OC)ccc3n2)cc1`, the Drug metabolism entry in data set [3] is “Metabolite_Detected”. The fold change (FC) in data set [4] came to 8.
